Data taken from ChEMBL document CHEMBL5653631, “A Potent and Selective ULK1 Inhibitor Suppresses Autophagy and Sensitizes Cancer Cells to Nutrient Stress” (iScience, 2018).

Key:
[1] = target: T1, Myosin-IIIb (Homo sapiens) (UniProt Q8WXR4); experiment: Inhibition of human recombinant MYO3B at 40 nM related to control ULK1
T1 sequence (whole entry): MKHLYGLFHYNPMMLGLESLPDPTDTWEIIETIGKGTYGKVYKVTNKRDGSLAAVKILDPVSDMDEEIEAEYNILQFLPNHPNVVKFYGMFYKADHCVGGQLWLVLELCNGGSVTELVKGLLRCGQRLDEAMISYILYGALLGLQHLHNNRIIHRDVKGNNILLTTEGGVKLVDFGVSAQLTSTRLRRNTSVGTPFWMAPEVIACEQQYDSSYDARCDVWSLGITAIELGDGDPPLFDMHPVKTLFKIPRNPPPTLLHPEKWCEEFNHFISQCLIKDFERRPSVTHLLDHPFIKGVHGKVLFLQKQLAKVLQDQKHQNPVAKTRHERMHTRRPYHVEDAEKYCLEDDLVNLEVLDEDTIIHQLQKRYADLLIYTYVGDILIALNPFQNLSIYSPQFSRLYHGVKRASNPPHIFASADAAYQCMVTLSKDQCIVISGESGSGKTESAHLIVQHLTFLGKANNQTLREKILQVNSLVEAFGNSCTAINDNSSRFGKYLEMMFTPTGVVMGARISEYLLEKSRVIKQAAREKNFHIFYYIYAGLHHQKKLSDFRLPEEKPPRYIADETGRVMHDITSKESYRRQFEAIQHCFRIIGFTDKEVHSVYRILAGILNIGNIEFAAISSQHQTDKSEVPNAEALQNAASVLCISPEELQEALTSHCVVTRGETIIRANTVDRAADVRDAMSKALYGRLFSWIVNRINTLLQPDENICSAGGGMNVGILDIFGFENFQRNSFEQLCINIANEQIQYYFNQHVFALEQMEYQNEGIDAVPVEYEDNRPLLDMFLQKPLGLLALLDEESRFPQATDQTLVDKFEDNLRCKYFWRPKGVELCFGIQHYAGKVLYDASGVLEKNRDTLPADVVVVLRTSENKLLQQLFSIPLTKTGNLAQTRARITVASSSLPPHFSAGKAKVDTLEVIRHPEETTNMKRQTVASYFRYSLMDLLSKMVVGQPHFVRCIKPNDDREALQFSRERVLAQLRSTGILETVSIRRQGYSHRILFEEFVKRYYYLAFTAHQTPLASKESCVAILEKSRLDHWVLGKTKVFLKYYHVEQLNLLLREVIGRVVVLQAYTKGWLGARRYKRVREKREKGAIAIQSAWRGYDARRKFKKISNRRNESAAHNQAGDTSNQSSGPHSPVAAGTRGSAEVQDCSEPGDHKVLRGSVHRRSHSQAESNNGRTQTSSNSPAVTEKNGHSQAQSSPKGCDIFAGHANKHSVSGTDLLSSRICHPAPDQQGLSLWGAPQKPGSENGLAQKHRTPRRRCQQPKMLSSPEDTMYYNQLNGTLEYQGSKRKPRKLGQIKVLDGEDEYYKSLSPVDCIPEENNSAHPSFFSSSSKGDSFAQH

[2] = target: T2, Serine/threonine-protein kinase A-Raf (Homo sapiens) (UniProt P10398); experiment: Inhibition of human recombinant ARAF at 15 nM related to control ULK1
T2 sequence (whole entry): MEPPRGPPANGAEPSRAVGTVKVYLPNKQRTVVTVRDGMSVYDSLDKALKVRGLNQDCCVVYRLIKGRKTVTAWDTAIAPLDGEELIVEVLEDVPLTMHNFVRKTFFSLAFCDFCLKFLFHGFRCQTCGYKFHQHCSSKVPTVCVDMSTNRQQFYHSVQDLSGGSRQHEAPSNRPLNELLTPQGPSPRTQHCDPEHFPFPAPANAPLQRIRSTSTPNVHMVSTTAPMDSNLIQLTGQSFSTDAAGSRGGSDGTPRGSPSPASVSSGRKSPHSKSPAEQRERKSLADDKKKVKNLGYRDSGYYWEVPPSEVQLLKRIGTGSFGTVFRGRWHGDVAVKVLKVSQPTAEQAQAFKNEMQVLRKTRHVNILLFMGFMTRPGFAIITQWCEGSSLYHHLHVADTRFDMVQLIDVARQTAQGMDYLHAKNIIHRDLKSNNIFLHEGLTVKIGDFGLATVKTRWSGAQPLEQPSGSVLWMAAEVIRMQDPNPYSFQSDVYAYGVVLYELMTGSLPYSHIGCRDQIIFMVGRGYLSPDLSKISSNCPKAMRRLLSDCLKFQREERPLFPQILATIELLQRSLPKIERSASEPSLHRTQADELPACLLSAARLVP
Summary of the method: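 Panel of 327 recombinant human kinases, each assayed in vitro by radiometric activity assay in duplicate at a single inhibitor concentration per compound, chosen with reference to its ULK1 inhibition. Activity remaining was expressed as percent of vehicle control, and percent inhibition was calculated as 100 minus percent activity remaining.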

[3] = target: T3, Muscle, skeletal receptor tyrosine-protein kinase (Homo sapiens) (UniProt O15146); experiment: Inhibition of human recombinant MUSK at 500 nM in presence of ATP by radiometric assay relative to control
T3 sequence (whole entry): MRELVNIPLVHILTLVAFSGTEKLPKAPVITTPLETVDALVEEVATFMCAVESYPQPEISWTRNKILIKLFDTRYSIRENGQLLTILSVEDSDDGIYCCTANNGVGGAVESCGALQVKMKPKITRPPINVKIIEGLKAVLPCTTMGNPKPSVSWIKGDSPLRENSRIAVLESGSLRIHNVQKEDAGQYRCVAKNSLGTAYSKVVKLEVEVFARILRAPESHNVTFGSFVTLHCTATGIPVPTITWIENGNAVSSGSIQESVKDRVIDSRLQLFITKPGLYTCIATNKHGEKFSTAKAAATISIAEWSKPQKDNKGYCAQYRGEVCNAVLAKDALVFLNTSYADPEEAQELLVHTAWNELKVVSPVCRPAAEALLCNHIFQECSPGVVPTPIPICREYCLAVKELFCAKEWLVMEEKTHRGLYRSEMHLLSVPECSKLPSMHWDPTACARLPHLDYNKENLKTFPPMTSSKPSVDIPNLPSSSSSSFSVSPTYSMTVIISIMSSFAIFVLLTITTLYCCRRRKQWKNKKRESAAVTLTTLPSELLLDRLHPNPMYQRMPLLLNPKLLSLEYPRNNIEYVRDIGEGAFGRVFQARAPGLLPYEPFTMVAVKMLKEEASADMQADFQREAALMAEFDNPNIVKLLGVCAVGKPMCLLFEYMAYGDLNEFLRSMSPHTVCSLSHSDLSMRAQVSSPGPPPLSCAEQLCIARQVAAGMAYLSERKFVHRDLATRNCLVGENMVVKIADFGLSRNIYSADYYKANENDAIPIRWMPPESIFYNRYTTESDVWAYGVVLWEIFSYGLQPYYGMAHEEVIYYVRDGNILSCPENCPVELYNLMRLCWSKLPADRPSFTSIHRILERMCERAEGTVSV

[4] = target: Serine/threonine-protein kinase 25 (Homo sapiens) (UniProt O00506); experiment: Inhibition of human recombinant YSK1 at 500 nM related to control ULK1
Serine/threonine-protein kinase 25 (Homo sapiens), sequence (O00506 whole entry, looked up): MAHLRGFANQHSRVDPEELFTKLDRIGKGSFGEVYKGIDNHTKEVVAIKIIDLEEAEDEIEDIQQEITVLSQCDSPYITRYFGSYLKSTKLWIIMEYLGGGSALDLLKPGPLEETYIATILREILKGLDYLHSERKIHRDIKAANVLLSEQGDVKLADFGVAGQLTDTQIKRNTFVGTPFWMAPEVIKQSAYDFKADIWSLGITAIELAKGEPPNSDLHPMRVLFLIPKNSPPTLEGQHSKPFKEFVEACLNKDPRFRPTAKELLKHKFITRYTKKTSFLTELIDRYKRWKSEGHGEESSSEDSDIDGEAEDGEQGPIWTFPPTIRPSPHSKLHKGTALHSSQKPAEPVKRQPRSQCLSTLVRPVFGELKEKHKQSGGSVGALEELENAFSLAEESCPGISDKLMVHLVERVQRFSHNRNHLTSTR

Work on `O=C(N[C@@H](C1CC1)C(F)(F)F)c1cc(-c2cnn3cc(-c4ccc(F)cc4)cnc23)cs1` yielded a fold change (FC) [1] of 0.

`CC(C)[C@H](NC(=O)c1cc(-c2cnn3cc(-c4ccc(OCCN5CCCCC5)cc4)cnc23)cs1)C(F)(F)F` was tested, and the fold change (FC) [2] was 0.07.

`CNC(=O)c1ccccc1Oc1nc(Nc2cc(OC)c(OC)c(OC)c2)ncc1Br` was tested, and the inhibition [3] was 34% and the fold change (FC) [4] was 0.16.
